Data published in ChEMBL document CHEMBL1909620, “The development of N-α-(2-carboxyl)benzoyl-N(5)-(2-fluoro-1-iminoethyl)-l-ornithine amide (o-F-amidine) and N-α-(2-carboxyl)benzoyl-N(5)-(2-chloro-1-iminoethyl)-l-ornithine amide (o-Cl-amidine) as second generation protein arginine deiminase (PAD) inhibitors” (J Med Chem, 2011).
Calls of active or inactive are those of the source. The calls are words filed in the database; no cut-off is given here.

Columns and labels:
[1] = target: T1, Protein-arginine deiminase type-3 (Homo sapiens, UniProt Q9ULW8); assay: Irreversible inhibition of PAD3 assessed as hydrolysis of benzoyl-L-arginine ethyl ester preincubated for 15 mins measured after 15 mins by fluorometric analysis
T1 sequence (Q9ULW8 whole entry): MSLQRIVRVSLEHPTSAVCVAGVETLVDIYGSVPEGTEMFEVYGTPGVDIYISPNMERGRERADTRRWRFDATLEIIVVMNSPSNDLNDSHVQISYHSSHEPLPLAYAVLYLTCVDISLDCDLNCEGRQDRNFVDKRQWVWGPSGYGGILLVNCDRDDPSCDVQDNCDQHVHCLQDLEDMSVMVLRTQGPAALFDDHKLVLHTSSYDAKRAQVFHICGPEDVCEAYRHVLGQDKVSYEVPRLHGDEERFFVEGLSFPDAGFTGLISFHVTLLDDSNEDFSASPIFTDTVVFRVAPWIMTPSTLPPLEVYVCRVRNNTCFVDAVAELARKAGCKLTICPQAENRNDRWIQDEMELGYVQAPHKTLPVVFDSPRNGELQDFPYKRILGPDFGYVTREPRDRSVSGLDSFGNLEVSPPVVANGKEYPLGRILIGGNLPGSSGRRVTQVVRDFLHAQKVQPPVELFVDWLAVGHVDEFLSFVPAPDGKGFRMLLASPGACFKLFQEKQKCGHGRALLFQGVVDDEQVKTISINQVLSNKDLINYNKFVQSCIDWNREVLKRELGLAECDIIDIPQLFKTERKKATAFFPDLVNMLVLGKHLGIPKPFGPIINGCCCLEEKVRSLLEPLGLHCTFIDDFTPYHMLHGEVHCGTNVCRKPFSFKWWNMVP

[2] = target: T2, Protein-arginine deiminase type-1 (Homo sapiens, UniProt Q9ULC6); assay: Irreversible inhibition of PAD1 assessed as hydrolysis of benzoyl-L-arginine ethyl ester preincubated for 15 mins measured after 15 mins by fluorometric analysis
T2 sequence (Q9ULC6 whole entry): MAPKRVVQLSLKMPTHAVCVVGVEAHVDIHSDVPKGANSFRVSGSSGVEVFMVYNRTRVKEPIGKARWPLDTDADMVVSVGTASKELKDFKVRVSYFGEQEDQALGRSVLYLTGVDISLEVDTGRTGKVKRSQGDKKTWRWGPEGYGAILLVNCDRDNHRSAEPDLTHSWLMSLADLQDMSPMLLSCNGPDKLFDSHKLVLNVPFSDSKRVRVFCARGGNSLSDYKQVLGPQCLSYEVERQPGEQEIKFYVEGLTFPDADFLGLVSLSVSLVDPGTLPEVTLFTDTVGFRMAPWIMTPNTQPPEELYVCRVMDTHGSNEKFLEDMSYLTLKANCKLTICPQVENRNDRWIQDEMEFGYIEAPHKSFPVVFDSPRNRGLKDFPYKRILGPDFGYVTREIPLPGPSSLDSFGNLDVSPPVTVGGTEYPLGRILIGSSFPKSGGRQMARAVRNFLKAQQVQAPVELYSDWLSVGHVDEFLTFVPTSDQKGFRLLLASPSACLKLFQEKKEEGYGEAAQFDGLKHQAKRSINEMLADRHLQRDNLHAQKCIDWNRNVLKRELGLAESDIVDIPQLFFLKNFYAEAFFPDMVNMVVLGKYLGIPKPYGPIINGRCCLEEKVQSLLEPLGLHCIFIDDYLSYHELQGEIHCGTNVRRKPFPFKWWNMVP

[3] = system: TK6; assay: Induction of apoptosis in human TK6 cells assessed as late apoptotic cells at 50 ug/ml after 8 hrs by annexin V/propidium iodide staining method relative to control; format: functional
Procedure, shortened: (§1)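 TK6 human lymphoblastoid cells kept in exponential suspension culture in RPMI 1640 with 10% heat-inactivated calf serum, penicillin/streptomycin and 2 mmol/L L-glutamine at 37 °C, 5% CO2. Serum was cut to 1% 12 h before dosing at 50 μg/ml for the stated times. Cells were stained with Annexin V/propidium iodide and analysed as quadrant scatterplots.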

[4] = system: TK6; assay: Induction of apoptosis in human TK6 cells assessed as viable cells at 50 ug/ml after 4 hrs by annexin V/propidium iodide staining method relative to control; format: functional; settings: TK6, 4 h, read-out: Activity; procedure, shortened: as §1
[5] = system: TK6; assay: Induction of apoptosis in human TK6 cells assessed as early apoptotic cells at 50 ug/ml after 8 hrs by annexin V/propidium iodide staining method relative to control; format: functional; procedure, shortened: as §1
[6] = system: TK6; assay: Induction of apoptosis in human TK6 cells assessed as viable cells at 50 ug/ml after 8 hrs by annexin V/propidium iodide staining method relative to control; format: functional; settings: TK6, 8 h, read-out: Activity; procedure, shortened: as §1
[7] = system: TK6; assay: Induction of apoptosis in human TK6 cells assessed as early apoptotic cells at 50 ug/ml after 2 hrs by annexin V/propidium iodide staining method relative to control; format: functional; procedure, shortened: as §1
[8] = system: TK6; assay: Induction of apoptosis in human TK6 cells assessed as necrotic cells at 50 ug/ml after 4 hrs by annexin V/propidium iodide staining method relative to control; format: functional; procedure, shortened: as §1
[9] = system: TK6; assay: Induction of apoptosis in human TK6 cells assessed as late apoptotic cells at 50 ug/ml after 4 hrs by annexin V/propidium iodide staining method relative to control; format: functional; procedure, shortened: as §1
[10] = system: TK6; assay: Induction of apoptosis in human TK6 cells assessed as induction of PARP cleavage at 50 ug/ml measured up to 8 hrs by Western blotting; format: functional, cell-based
Procedure, shortened: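 TK6 cells were moved to 1% heat-inactivated calf serum RPMI 1640 12 h beforehand, then exposed to 50 μg/ml for time courses. PARP cleavage was detected by western blot with anti-PARP antibody, using GAPDH as loading control.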

[11] = system: TK6; assay: Induction of apoptosis in human TK6 cells assessed as early apoptotic cells at 50 ug/ml after 4 hrs by annexin V/propidium iodide staining method relative to control; format: functional
[12] = system: TK6; assay: Induction of apoptosis in human TK6 cells assessed as necrotic cells at 50 ug/ml after 8 hrs by annexin V/propidium iodide staining method relative to control relative to control; format: functional; procedure, shortened: as §1
[13] = system: TK6; assay: Induction of apoptosis in human TK6 cells assessed as necrotic cells at 50 ug/ml after 2 hrs by annexin V/propidium iodide staining method relative to control; format: functional; procedure, shortened: as §1
[14] = system: TK6; assay: Induction of apoptosis in human TK6 cells assessed as late apoptotic cells at 50 ug/ml after 2 hrs by annexin V/propidium iodide staining method relative to control; format: functional; procedure, shortened: as §1
[15] = system: TK6; assay: Induction of apoptosis in human TK6 cells assessed as viable cells at 50 ug/ml after 2 hrs by annexin V/propidium iodide staining method relative to control; format: functional; settings: TK6, 2 h, read-out: Activity; procedure, shortened: as §1
[16] = system: HL-60; assay: Induction of human HL60 cell differentiation assessed as increase in PAD4 expression level at 1 uM after 12 hrs by Western blotting; format: functional, cell-based
[17] = system: HL-60; assay: Induction of human HL60 cell differentiation assessed as increase in PAD4 expression level after 24 hrs by Western blotting; format: functional, cell-based
[18] = system: HL-60; assay: Induction of human HL60 cell differentiation assessed as increase in PAD4 expression level at 10 uM after 6 hrs by Western blotting; format: functional, cell-based
[19] = system: HL-60; assay: Induction of human HL60 cell differentiation assessed as increase in PAD4 expression level at 1 uM after 24 hrs by Western blotting; format: functional, cell-based
[20] = system: HL-60; assay: Induction of human HL60 cell differentiation assessed as increase in PAD4 expression level at 1 to 10 uM by Western blotting; format: functional, cell-based; settings: TDE = time-dependent effect
[21] = target: Protein-arginine deiminase type-4 (Homo sapiens, UniProt Q9UM07); assay: Irreversible inhibition of PAD4 assessed as hydrolysis of benzoyl-L-arginine ethyl ester preincubated for 15 mins measured after 15 mins by fluorometric analysis
Protein-arginine deiminase type-4, sequence (Q9UM07 whole entry): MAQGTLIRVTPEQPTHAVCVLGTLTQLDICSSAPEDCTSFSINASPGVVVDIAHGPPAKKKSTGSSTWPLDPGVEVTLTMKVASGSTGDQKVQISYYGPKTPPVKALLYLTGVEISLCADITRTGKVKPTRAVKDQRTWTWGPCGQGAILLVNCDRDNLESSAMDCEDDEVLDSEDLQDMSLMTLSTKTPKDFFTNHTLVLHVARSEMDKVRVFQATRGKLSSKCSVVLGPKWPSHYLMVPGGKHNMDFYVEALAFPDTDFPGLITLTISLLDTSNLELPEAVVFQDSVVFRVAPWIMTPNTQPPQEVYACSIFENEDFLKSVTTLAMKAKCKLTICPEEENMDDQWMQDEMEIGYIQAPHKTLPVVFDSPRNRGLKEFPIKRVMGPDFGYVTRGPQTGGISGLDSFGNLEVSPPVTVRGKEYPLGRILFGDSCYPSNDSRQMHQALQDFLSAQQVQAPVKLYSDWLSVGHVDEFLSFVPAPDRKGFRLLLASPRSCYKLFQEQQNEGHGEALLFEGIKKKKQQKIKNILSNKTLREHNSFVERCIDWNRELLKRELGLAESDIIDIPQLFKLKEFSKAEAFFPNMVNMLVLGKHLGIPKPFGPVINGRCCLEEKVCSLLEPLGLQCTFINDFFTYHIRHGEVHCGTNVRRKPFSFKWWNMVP

[22] = target: Protein-arginine deiminase type-2 (Homo sapiens, UniProt Q9Y2J8); assay: Irreversible inhibition of PAD2 assessed as hydrolysis of benzoyl-L-arginine ethyl ester preincubated for 15 mins measured after 15 mins by fluorometric analysis
Protein-arginine deiminase type-2, sequence (Q9Y2J8 whole entry): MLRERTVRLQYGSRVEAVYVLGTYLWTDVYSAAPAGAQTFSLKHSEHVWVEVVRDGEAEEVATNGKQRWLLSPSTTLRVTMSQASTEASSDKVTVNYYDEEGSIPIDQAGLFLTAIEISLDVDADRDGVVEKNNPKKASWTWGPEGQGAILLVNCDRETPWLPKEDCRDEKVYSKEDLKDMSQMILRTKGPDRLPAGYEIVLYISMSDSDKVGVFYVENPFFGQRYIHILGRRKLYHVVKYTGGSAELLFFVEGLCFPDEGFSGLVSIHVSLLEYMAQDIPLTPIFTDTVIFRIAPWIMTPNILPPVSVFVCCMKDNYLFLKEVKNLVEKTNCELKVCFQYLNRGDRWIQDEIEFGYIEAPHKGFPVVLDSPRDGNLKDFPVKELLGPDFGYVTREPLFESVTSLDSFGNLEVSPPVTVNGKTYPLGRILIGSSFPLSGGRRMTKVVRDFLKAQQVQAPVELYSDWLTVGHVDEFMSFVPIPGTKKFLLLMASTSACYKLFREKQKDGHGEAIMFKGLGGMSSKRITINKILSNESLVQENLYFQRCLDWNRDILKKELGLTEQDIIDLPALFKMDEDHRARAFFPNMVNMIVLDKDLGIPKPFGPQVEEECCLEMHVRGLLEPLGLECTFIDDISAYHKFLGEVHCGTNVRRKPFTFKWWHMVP

[23] = system: HL-60; assay: Potentiation of doxorubicin-induced cytotoxicity against human HL60 cells assessed as reduction in cell viability at 0.1 to 1 uM after 24 hrs by MTT assay relative to control; format: functional
Procedure, shortened: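 HL60 cells (RPMI 1640, 10% FBS, 37 °C, 5% CO2) were exposed for 24 h to doxorubicin alone or together with inhibitor at fixed levels. Viability was read by MTT assay as percent of control absorbance, run in triplicate. Doxorubicin EC50 came from dose-response fits. Interaction was scored by the additive model: observed/expected ratio <0.8 synergistic, 0.8–1.2 additive.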

[24] = system: HL-60; assay: Cytotoxicity against human HL60 cells assessed as reduction in cell viability after 24 hrs by MTT assay relative to control; format: functional, cell-based; settings: HL-60, 24 h
Procedure, shortened: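 HL60 cells grown in RPMI 1640 with 10% FBS and 1% penicillin-streptomycin at 37 °C, 5% CO2, used at 1 × 10^6 cells/mL. Compounds were added at 100 nM to 100 μM final and incubated 24 h. Viability was read by MTT-type assay as percent of control absorbance, with 1% Triton X-100 as the 100% kill control. Triplicates; EC50 from dose-response fit where possible.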

N=C(CF)NCCC[C@H](NC(=O)c1ccccc1)C(N)=O
IC50 [1]: 367 µM | Ki [1]: 293 µM | IC50 [2]: 29 µM | Ki [2]: 110 µM

N=C(CCl)NCCC[C@H](NC(=O)c1ccccc1)C(N)=O.O=C(O)C(F)(F)F
Activity [3]: 32.6% | viability at 50 µg/mL [4]: 78.8% | Activity [5]: 20.4% | viability at 50 µg/mL [6]: 46.2% | Activity [7]: 7.5% | Activity [8]: 0.4% | Activity [9]: 8.9% | Activity [10]: Active | Activity [11]: 11.9% | Activity [12]: 0.8% | Activity [13]: 0.1% | Activity [14]: 6.8% | viability at 50 µg/mL [15]: 85.6%

N=C(CCl)NCCC[C@H](NC(=O)c1ccccc1C(=O)O)C(N)=O
Activity [16]: Active | Activity [17]: Dose-dependent effect | Activity [18]: Active | Activity [19]: Active | Activity [20]: tde

CCCNC(=N)CF
IC50 [21]: > 1000 µM

N=C(CF)Nc1cccc(C[C@H](NC(=O)c2ccccc2)C(N)=O)c1
IC50 [21]: 310 µM

N=C(CF)NCc1ccccc1
IC50 [21]: > 1000 µM

N=C(CF)NCc1ccc(C[C@H](NC(=O)c2ccccc2)C(N)=O)cc1
IC50 [21]: > 1000 µM

N=C(CF)Nc1cccc([C@H](NC(=O)c2ccccc2)C(N)=O)c1
IC50 [21]: 2100 µM

N=C(CF)NCCC[C@H](NC(=O)c1ccccc1C(=O)O)C(N)=O.O=C(O)C(F)(F)F
Activity [16]: Active | Activity [17]: Dose-dependent effect | Activity [18]: Active | IC50 [22]: ≥ 50 µM | Activity [3]: 11.9% | viability at 50 µg/mL [4]: 74.9% | Activity [5]: 27.7% | viability at 50 µg/mL [6]: 60.1% | Activity [7]: 8.3% | Activity [19]: Active | Activity [8]: 0.3% | Activity [9]: 4.8% | Activity [10]: Active | Activity [12]: 0.3% | Activity [13]: 0.3% | Activity [14]: 3.3% | viability at 50 µg/mL [15]: 88% | Activity [20]: tde

N=C(CF)NCCC[C@H](NC(=O)c1c[nH]cn1)C(N)=O
IC50 [21]: 230 µM

N=C(N)CF
IC50 [21]: > 10000 µM

N=C(CF)NCCCCNS(=O)(=O)c1ccccc1
IC50 [21]: > 1000 µM

N=C(CF)NCCC[C@H](NS(=O)(=O)c1ccccc1)C(N)=O
IC50 [21]: 500 µM

COc1cccc2c1C(=O)c1c(O)c3c(c(O)c1C2=O)C[C@@](O)(C(=O)CO)C[C@@H]3O[C@H]1C[C@H](N)[C@H](O)[C@H](C)O1 [DOXORUBICIN]
fold change (FC) [23]: 6 | EC50 [24]: 2.5 µM

N=C(CF)Nc1ccc(C[C@H](NC(=O)c2ccccc2)C(N)=O)cc1
IC50 [21]: 310 µM

N=C(CF)Nc1ccccc1
IC50 [21]: > 500 µM

N=C(CF)NCCCCNC(=O)c1ccccc1
IC50 [21]: > 1000 µM
